Among the data in ChEMBL document CHEMBL4257465, “Strigolactones: a plant phytohormone as novel anti-inflammatory agents” (Medchemcomm, 2018) are IC50, Activity and viability values, retold here.

Structures are written as SMILES.

For data set [1], the system named is RAW264.7. Put plainly: Antiinflammatory activity in mouse RAW264.7 cells assessed as inhibition of LPS-induced NO production pretreated for 2 hrs followed by LPS stimulation measured after 24 hrs by Griess assay. The data set is classed as functional, cell-based. An outline of the steps: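 RAW264.7 murine macrophages (DMEM, 10% serum, 37 °C, 5% CO2) seeded at 5 × 10^4 cells/well and cultured 18 h. Compounds tested at 1–100 μM (DMSO 0.1% v/v), with LPS (E. coli 0127:B8) at 100 ng mL−1. Supernatant nitrite read with Griess reagent (10 min, room temperature, OD540).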
For orientation: Griess reagent forms a coloured azo dye with nitrite.

For data set [2], the system named is RAW264.7. Put plainly: Antiinflammatory activity in LPS-induced mouse RAW264.7 cells assessed as TNFalpha levels at 5 uM pretreated for 2 hrs followed by LPS stimulation and measured after 6 hrs by ELISA (reference value: 4377.1 +/- 318.6 pg/ml). The data set is classed as functional. In outline: (§1)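 RAW264.7 murine macrophages (DMEM, 10% serum, 37 °C, 5% CO2) seeded at 5 × 10^5 cells per well, pretreated 2 h with compound at 10, 5, 2.5 or 1.25 μM (DMSO 0.1% v/v), then LPS (E. coli 0127:B8) 100 ng mL−1 added. Supernatant TNF-α or IL-6 read by mouse ELISA kit after 6, 12 and 24 h. Mean ± SD, n = 3, three independent experiments.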
(In an ELISA, binding on a coated surface is turned into a signal by an enzyme label.)

Data set [3] concerns RAW264.7. Put plainly: Antiinflammatory activity in LPS-induced mouse RAW264.7 cells assessed as IL-6 levels at 2.5 uM pretreated for 2 hrs followed by LPS stimulation and measured after 12 hrs by ELISA (reference value: 1394 +/- 62.6 pg/ml). The data set is classed as functional. An outline of the steps:
as §1

Data set [4] relates to RAW264.7. Kind of data set: Antiinflammatory activity in LPS-induced mouse RAW264.7 cells assessed as IL-6 levels at 10 uM pretreated for 2 hrs followed by LPS stimulation and measured after 24 hrs by ELISA (reference value: 1966.6 +/- 102.3 pg/ml). The data set is classed as functional. An outline of the steps:
as §1

The subject of data set [5] is RAW264.7. Kind of data set: Antiinflammatory activity in LPS-induced mouse RAW264.7 cells assessed as IL-6 levels at 1.25 uM pretreated for 2 hrs followed by LPS stimulation and measured after 24 hrs by ELISA (reference value: 1966.6 +/- 102.3 pg/ml). The data set is classed as functional. In outline:
as §1

Data set [6] relates to RAW264.7. Put plainly: Antiinflammatory activity in LPS-induced mouse RAW264.7 cells assessed as IL-6 levels at 1.25 uM pretreated for 2 hrs followed by LPS stimulation and measured after 12 hrs by ELISA (reference value: 1394 +/- 62.6 pg/ml). The data set is classed as functional. An outline of the steps: as §1
Data set [7] can be described thus: Cytotoxicity against mouse RAW264.7 cells assessed as cell viability at 10 uM after 48 hrs by MTT assay (reference value: 100%). The data set is classed as cell-based. The settings on record: read-out: Activity. An outline of the steps:
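RAW264.7 cells seeded at 4 × 10^3 per well, cultured overnight, exposed to compound (DMSO 0.1% v/v) for 48 h. MTT 0.5 mg mL−1 added for 4 h at 37 °C, formazan dissolved in DMSO, OD570 read. Viability relative to medium-only cells set as 100%. Mean ± SD (n = 5), three independent experiments.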
(Tetrazolium dyes change colour on reduction, which living cells bring about.)

In data set [8] the test system is RAW264.7. Kind of data set: Antiinflammatory activity in LPS-induced mouse RAW264.7 cells assessed as TNFalpha levels at 2.5 uM pretreated for 2 hrs followed by LPS stimulation and measured after 6 hrs by ELISA (reference value: 4377.1 +/- 318.6 pg/ml). The data set is classed as functional. An outline of the steps: as §1
Data set [9] relates to RAW264.7. Put plainly: Antiinflammatory activity in LPS-induced mouse RAW264.7 cells assessed as IL-6 levels at 1.25 uM pretreated for 2 hrs followed by LPS stimulation and measured after 6 hrs by ELISA (reference value: 472.3 +/- 25.8 pg/ml). The data set is classed as functional. An outline of the steps:
as §1

In data set [10] the test system is RAW264.7. Kind of data set: Antiinflammatory activity in LPS-induced mouse RAW264.7 cells assessed as TNFalpha levels at 10 uM pretreated for 2 hrs followed by LPS stimulation and measured after 24 hrs by ELISA (reference value: 9653.7 +/- 377.3 pg/ml). The data set is classed as functional. An outline of the steps: as §1
Data set [11] has as its system RAW264.7. Put plainly: Antiinflammatory activity in LPS-induced mouse RAW264.7 cells assessed as IL-6 levels at 5 uM pretreated for 2 hrs followed by LPS stimulation and measured after 6 hrs by ELISA (reference value: 472.3 +/- 25.8 pg/ml). The data set is classed as functional. In outline:
as §1

Data set [12] has as its system RAW264.7. Kind of data set: Antiinflammatory activity in LPS-induced mouse RAW264.7 cells assessed as TNFalpha levels at 5 uM pretreated for 2 hrs followed by LPS stimulation and measured after 12 hrs by ELISA (reference value: 5313.7 +/- 420.9 pg/ml). The data set is classed as functional. An outline of the steps:
as §1

Data set [13] has as its system RAW264.7. Put plainly: Antiinflammatory activity in LPS-induced mouse RAW264.7 cells assessed as TNFalpha levels at 2.5 uM pretreated for 2 hrs followed by LPS stimulation and measured after 24 hrs by ELISA (reference value: 9653.7 +/- 377.3 pg/ml). The data set is classed as functional. In outline:
as §1

The subject of data set [14] is RAW264.7. Put plainly: Antiinflammatory activity in LPS-induced mouse RAW264.7 cells assessed as IL-6 levels at 10 uM pretreated for 2 hrs followed by LPS stimulation and measured after 6 hrs by ELISA (reference value: 472.3 +/- 25.8 pg/ml). The data set is classed as functional. In outline:
as §1

Data set [15] deals with RAW264.7. Kind of data set: Antiinflammatory activity in LPS-induced mouse RAW264.7 cells assessed as IL-6 levels at 2.5 uM pretreated for 2 hrs followed by LPS stimulation and measured after 24 hrs by ELISA (reference value: 1966.6 +/- 102.3 pg/ml). The data set is classed as functional. In outline:
as §1

Data set [16] has as its system RAW264.7. Put plainly: Antiinflammatory activity in LPS-induced mouse RAW264.7 cells assessed as IL-6 levels at 5 uM pretreated for 2 hrs followed by LPS stimulation and measured after 24 hrs by ELISA (reference value: 1966.6 +/- 102.3 pg/ml). The data set is classed as functional. An outline of the steps: as §1
The test system of data set [17] is RAW264.7. Put plainly: Antiinflammatory activity in LPS-induced mouse RAW264.7 cells assessed as TNFalpha levels at 1.25 uM pretreated for 2 hrs followed by LPS stimulation and measured after 6 hrs by ELISA (reference value: 4377.1 +/- 318.6 pg/ml). The data set is classed as functional. An outline of the steps:
as §1

The subject of data set [18] is RAW264.7. Put plainly: Antiinflammatory activity in LPS-induced mouse RAW264.7 cells assessed as IL-6 levels at 2.5 uM pretreated for 2 hrs followed by LPS stimulation and measured after 6 hrs by ELISA (reference value: 472.3 +/- 25.8 pg/ml). The data set is classed as functional. In outline:
as §1

Data set [19] concerns RAW264.7. Put plainly: Antiinflammatory activity in LPS-induced mouse RAW264.7 cells assessed as IL-6 levels at 5 uM pretreated for 2 hrs followed by LPS stimulation and measured after 12 hrs by ELISA (reference value: 1394 +/- 62.6 pg/ml). The data set is classed as functional. An outline of the steps: as §1
Data set [20] deals with RAW264.7. Put plainly: Antiinflammatory activity in LPS-induced mouse RAW264.7 cells assessed as TNFalpha levels at 10 uM pretreated for 2 hrs followed by LPS stimulation and measured after 12 hrs by ELISA (reference value: 5313.7 +/- 420.9 pg/ml). The data set is classed as functional. An outline of the steps:
as §1

The test system of data set [21] is RAW264.7. Kind of data set: Antiinflammatory activity in LPS-induced mouse RAW264.7 cells assessed as IL-6 levels at 10 uM pretreated for 2 hrs followed by LPS stimulation and measured after 12 hrs by ELISA (reference value: 1394 +/- 62.6 pg/ml). The data set is classed as functional. An outline of the steps:
as §1

Data set [22] relates to RAW264.7. Kind of data set: Antiinflammatory activity in LPS-induced mouse RAW264.7 cells assessed as TNFalpha levels at 5 uM pretreated for 2 hrs followed by LPS stimulation and measured after 24 hrs by ELISA (reference value: 9653.7 +/- 377.3 pg/ml). The data set is classed as functional. In outline: as §1
In data set [23] the test system is RAW264.7. Put plainly: Antiinflammatory activity in LPS-induced mouse RAW264.7 cells assessed as TNFalpha levels at 1.25 uM pretreated for 2 hrs followed by LPS stimulation and measured after 24 hrs by ELISA (reference value: 9653.7 +/- 377.3 pg/ml). The data set is classed as functional. An outline of the steps:
as §1

In data set [24] the test system is RAW264.7. Put plainly: Antiinflammatory activity in LPS-induced mouse RAW264.7 cells assessed as TNFalpha levels at 10 uM pretreated for 2 hrs followed by LPS stimulation and measured after 6 hrs by ELISA (reference value: 4377.1 +/- 318.6 pg/ml). The data set is classed as functional. An outline of the steps:
as §1

Usually IC50 stands for the point on the concentration scale where inhibition reaches its midpoint. For the molecule `CC1=C[C@H](O/C=C2/C(=O)OC3c4ccccc4CC23)OC1=O` (some centres undefined), the IC50 in the data set on RAW264.7 [1] worked out at 4.06 µM.
Regarding `CC1=C[C@@H](O/C=C2/C(=O)OC3c4ccccc4CC23)OC1=O` (some centres undefined), in the data set on RAW264.7 [1], the IC50 is 4.32 µM.
The same measure, in the same setting: as for `CC1C[C@H](O/C=C2/C(=O)O[C@H]3c4ccccc4C[C@@H]23)OC1=O` (some centres undefined), the figure is 60.5 µM; as for `CC1C[C@@H](O/C=C2/C(=O)OC3c4ccccc4CC23)OC1=O` (some centres undefined), 44.5 µM.
As for `CC1=C[C@@H](O/C=C2/C(=O)O[C@@H]3c4ccccc4C[C@H]23)OC1=O`, the IC50 with RAW264.7 [1] was 6.62 µM.
On to `C[C@@H]1C[C@H]2[C@@H]3CCC4=CC(=O)C=C[C@]4(C)[C@@]3(F)[C@@H](O)C[C@]2(C)[C@@]1(O)C(=O)CO` [DEXAMETHASONE], for which the Activity with RAW264.7 [2] turned out to be 3219.4 pg/mL; in the data set on RAW264.7 [3], 1120.3 pg/mL; with RAW264.7 [4] it was 924.1 pg/mL; in the data set on RAW264.7 [5] it was 1770.4 pg/mL; in the data set with RAW264.7 [6], 1240.5 pg/mL; with RAW264.7 [8] it was 3671.8 pg/mL. Moreover, the Activity with RAW264.7 [9] came out at 422.7 pg/mL; in the data set on RAW264.7 [10], 6458.3 pg/mL; with RAW264.7 [11], 332.8 pg/mL; with RAW264.7 [12] it was 4063.6 pg/mL; in the data set with RAW264.7 [13] it was 8187.9 pg/mL; with RAW264.7 [14], 269.5 pg/mL. Besides, the Activity was 1594.9 pg/mL in the data set with RAW264.7 [15]; 1336.5 pg/mL in the data set with RAW264.7 [16]; 4056.3 pg/mL in the data set with RAW264.7 [17]; 393.4 pg/mL in the data set with RAW264.7 [18]; 927.7 pg/mL in the data set with RAW264.7 [19]; 3393.5 pg/mL with RAW264.7 [20]. Further, the Activity with RAW264.7 [21] was 791 pg/mL; with RAW264.7 [22], 7533.7 pg/mL; in the data set with RAW264.7 [23] it was 8748.1 pg/mL; in the data set on RAW264.7 [24], 2655 pg/mL. In data set [7], the viability at 48 h, 10 µM was 100%. The IC50 in the data set on RAW264.7 [1] came out at 2.66 µM.
Consider `CC1C[C@@H](O/C=C2/C(=O)O[C@@H]3c4ccccc4C[C@H]23)OC1=O` (some centres undefined), for which the IC50 in the data set with RAW264.7 [1] amounted to 64.6 µM.
As to `CC1=C[C@H](O/C=C2/C(=O)O[C@H]3c4ccccc4C[C@@H]23)OC1=O`, the IC50 in the data set with RAW264.7 [1] is 6.34 µM.
For `CC1C[C@H](O/C=C2/C(=O)O[C@@H]3c4ccccc4C[C@H]23)OC1=O` (some centres undefined), the IC50 with RAW264.7 [1] amounted to 32.3 µM.
For the molecule `CC1C[C@H](O/C=C2/C(=O)OC3c4ccccc4CC23)OC1=O` (some centres undefined), the IC50 in the data set with RAW264.7 [1] came out at 42.1 µM.
In the case of `CC1C[C@@H](O/C=C2/C(=O)O[C@H]3c4ccccc4C[C@@H]23)OC1=O` (some centres undefined), the IC50 in the data set on RAW264.7 [1] was 35.4 µM.
